From ChEMBL document CHEMBL1136577, “Synthesis of 6-formyl-pyridine-2-carboxylate derivatives and their telomerase inhibitory activities” (Bioorg Med Chem Lett, 2003)

What was measured:
[1] = biological target: Telomerase reverse transcriptase (Homo sapiens, UniProt O14746); test: In vitro inhibitory activity of compound against telomerase
Method in brief: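 Telomerase activity was measured by TRAP assay. Extension products were resolved on 10% nondenaturing polyacrylamide gel, stained with SYBR Green, and band intensity quantified by image analysis. IC50 was derived from the reduction in product signal.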

HEC-1B cell line = test: In vitro antiproliferative activity of compound against HEC-1-B (human endometrical caner ) cell line was determined by SRB assay; type: functional, cell-based
Method in brief: (§1)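 Cells grown for 3 days with compound, then growth read by sulforhodamine B (SRB) staining. IC50 taken as the dose giving 50% growth inhibition of the cultured cells.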

CAKI-2 = test: In vitro antiproliferative activity of compound against Caki-2 (human renal caner ) cell line was determined by SRB assay; type: functional, cell-based; method in brief: as §1
HL-60 = test: In vitro antiproliferative activity of compound against HL-60 (human assay; type: functional, cell-based; method in brief: as §1
A549 = test: In vitro antiproliferative activity of compound against […] (human lung caner ) cell line was determined by SRB assay; type: functional, cell-based; method in brief: as §1
HT-29 = test: In vitro antiproliferative activity of compound against HT-29 (human colon caner ) cell line aws determined by SRB assay; type: functional, cell-based
Method in brief: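 Human tumour cell lines exposed to compound for 3 days, with growth measured by sulforhodamine B (SRB) staining. IC50 is the concentration that inhibits growth of 50% of the cultured cells.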

Telomerase reverse transcriptase, sequence (O14746 whole entry): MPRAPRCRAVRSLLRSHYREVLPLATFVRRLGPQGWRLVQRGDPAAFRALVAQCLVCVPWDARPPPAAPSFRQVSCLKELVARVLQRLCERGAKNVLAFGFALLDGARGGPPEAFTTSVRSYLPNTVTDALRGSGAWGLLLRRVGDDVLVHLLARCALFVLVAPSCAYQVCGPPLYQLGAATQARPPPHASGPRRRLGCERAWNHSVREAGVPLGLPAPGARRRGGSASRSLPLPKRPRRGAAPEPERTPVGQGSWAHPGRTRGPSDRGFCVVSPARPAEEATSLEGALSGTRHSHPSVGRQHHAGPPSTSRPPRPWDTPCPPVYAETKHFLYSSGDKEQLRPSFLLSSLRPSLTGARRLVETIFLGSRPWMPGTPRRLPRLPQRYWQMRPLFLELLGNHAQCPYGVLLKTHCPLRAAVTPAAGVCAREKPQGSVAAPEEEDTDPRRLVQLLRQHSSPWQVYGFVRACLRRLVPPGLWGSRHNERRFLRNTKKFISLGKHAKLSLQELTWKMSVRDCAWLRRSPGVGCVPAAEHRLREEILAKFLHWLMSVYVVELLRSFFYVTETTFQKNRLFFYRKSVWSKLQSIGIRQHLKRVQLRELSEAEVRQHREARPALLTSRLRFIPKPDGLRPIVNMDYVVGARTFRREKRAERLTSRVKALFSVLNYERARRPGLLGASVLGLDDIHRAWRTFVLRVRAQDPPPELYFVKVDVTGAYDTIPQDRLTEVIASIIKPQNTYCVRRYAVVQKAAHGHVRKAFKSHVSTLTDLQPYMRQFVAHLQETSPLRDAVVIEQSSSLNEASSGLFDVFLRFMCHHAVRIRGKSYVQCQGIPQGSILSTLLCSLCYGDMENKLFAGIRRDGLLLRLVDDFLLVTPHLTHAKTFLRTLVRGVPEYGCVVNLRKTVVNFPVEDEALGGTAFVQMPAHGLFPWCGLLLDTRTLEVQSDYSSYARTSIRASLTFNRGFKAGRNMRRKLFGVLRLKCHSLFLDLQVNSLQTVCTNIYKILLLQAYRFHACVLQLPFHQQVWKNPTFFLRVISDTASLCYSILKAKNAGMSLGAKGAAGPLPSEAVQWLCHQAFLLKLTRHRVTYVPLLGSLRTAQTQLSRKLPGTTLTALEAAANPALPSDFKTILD

Compound `Cc1ccc(SC(=O)c2cccc(C=O)n2)cc1` has an IC50 [1] of over 100 µM.
For `CC(=O)Nc1ccc(SC(=O)c2cccc(C=O)n2)cc1`, the IC50 [1] was over 100 µM.
Work on `O=Cc1cccc(C(=O)Sc2ccc([N+](=O)[O-])cc2)n1` yielded an IC50 [1] of 75 µM.
Work on `O=Cc1cccc(C(=O)Sc2ccc(F)c(F)c2)n1` yielded an IC50 [1] of 69 µM.
`O=Cc1cccc(C(=O)Sc2ccc(F)cc2)n1` showed an IC50 [1] of 64 µM.
In the case of `O=Cc1cccc(C(=O)Sc2c(Cl)cc(Cl)cc2Cl)n1`, the IC50 [1] is reported as 50 µM.
Work on `O=Cc1cccc(C(=O)Sc2ccc(Cl)cc2)n1` yielded an IC50 [1] of 33 µM.
For `O=Cc1cccc(C(=O)Sc2ccc(Cl)c(Cl)c2)n1`, the IC50 (HEC-1B cell line) was 56.4 µM, the IC50 (CAKI-2) was over 300 µM and the IC50 (HL-60) was 13 µM. It also gave an IC50 (A549) of 56.9 µM and an IC50 [1] of 24 µM.
`Cc1ccccc1SC(=O)c1cccc(C=O)n1` gave an IC50 [1] of over 100 µM.
`O=Cc1cccc(C(=O)Nc2ccc(Cl)c(Cl)c2)n1` showed an IC50 [1] of over 100 µM.
In the case of `O=Cc1cccc(C(=O)Sc2cccc(Cl)c2)n1`, the IC50 [1] is reported as 79 µM.
For `O=Cc1cccc(C(=O)Sc2cc(Cl)ccc2Cl)n1`, the IC50 [1] was 68 µM.
`O=Cc1cccc(C(=O)Sc2ccc(Br)cc2)n1` showed an IC50 [1] of 56 µM.
In the case of `O=Cc1cccc(C(=O)Sc2ccccc2Cl)n1`, the IC50 [1] is reported as 84 µM.
With `COc1ccc(SC(=O)c2cccc(C=O)n2)cc1` the IC50 [1] was 91 µM.
With `O=Cc1cccc(C(=O)Oc2ccc(Cl)c(Cl)c2)n1` the IC50 [1] was over 100 µM.
For `O=Cc1cccc(C(=O)Sc2c(Cl)cccc2Cl)n1`, the IC50 [1] was 79 µM.
`O=Cc1cccc(C(=O)Sc2cc(Cl)cc(Cl)c2)n1` showed an IC50 [1] of 64 µM.
In the case of `COc1ccccc1SC(=O)c1cccc(C=O)n1`, the IC50 [1] is reported as over 100 µM.
`COc1cccc(SC(=O)c2cccc(C=O)n2)c1` was tested, and the IC50 [1] was 76 µM.
For `CC[C@@]1(O)C(=O)OCc2c1cc1n(c2=O)Cc2cc3ccccc3nc2-1` [CAMPTOTHECIN], the IC50 (HEC-1B cell line) was 8.64 µM, the IC50 (CAKI-2) was 3.96 µM and the IC50 (HL-60) was 0.066 µM. It also gave an IC50 (A549) of 2.53 µM and an IC50 (HT-29) of 1.4 µM.
Compound `Cc1cccc(SC(=O)c2cccc(C=O)n2)c1` has an IC50 [1] of 76 µM.
`N#Cc1ccc(C=O)nc1SCc1c(Cl)cccc1Cl` showed an IC50 (HEC-1B cell line) of 175 µM, an IC50 (CAKI-2) of over 300 µM and an IC50 (HL-60) of 26.7 µM. For the same compound, the IC50 (A549) was over 300 µM and the IC50 [1] was 77 µM.
